The record followed here is ChEMBL document CHEMBL4513216, “Probing the Open Global Health Chemical Diversity Library for Multistage-Active Starting Points for Next-Generation Antimalarials” (ACS Infect Dis, 2020).

The data set is described as follows: Toxicity liver stage against HepG2, at 10uM. Details: test concentration 10 uM, cell line HepG2-A16-CD81EGFP. It is filed as cell-based. The note with it: human, HepG2-A16-CD81EGFP cells; read-out: INHIBITION
A digest of the protocol: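 Uninfected HepG2-A16-CD81EGFP cells, 3 × 10^3 per well, 1536-well, plated on prespotted compound at 10 μM final, parasite-free screening media added to match infected plates; puromycin 10 μM positive, DMSO 0.5% negative; run in parallel with 48 h PbLuc assay at 37 °C, 5% CO2; viability by CellTiter-Glo luminescence, normalized to controls.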
`O=C1CCCc2cc(-c3csc(CCN4CCOC4=O)n3)ccc2N1`: the cytotoxicity at 10 µM worked out at 0.196%.
For `Cc1ccc(C(CC(=O)O)NC(=O)CCc2cccs2)cc1` (centres undefined), the cytotoxicity at 10 µM is -4.32%.
On to `O=C(NC[C@H]1OC[C@@H](NC2CCCC2)[C@@H]1O)C1CCCC1`, for which the cytotoxicity at 10 µM was -2.15%.
With `COCC(=O)Nc1ccc(-c2noc([C@@H]3CCCN3CC(C)C)n2)cn1` the figure was 5.82%; with `COCCCNC(=O)Nc1ncc(-c2cccc(OC)c2)n1CCOC`, 18.6%; with `CO[C@@H]1CN(c2ccccc2)S(=O)(=O)[C@@]12CCNC2`, -2.64%.
The same measure for `CC[C@H](C)[C@H](NC(=O)c1cccc(-n2cnnn2)c1)C(=O)OC`: 7.98%.
Consider `CCc1c(C)sc2nc3n(CCN(C)C)nc(SC)n3c(=O)c12`, for which the cytotoxicity at 10 µM is 2.26%.
With `CNC(=O)c1nc(CC(=O)Nc2ccc3cc[nH]c3c2)no1` the figure was 7.98%; with `O=C(NCc1ccccc1)NCC1CCN(Cc2ccsc2)CC1`, -14.1%.
As for `CCc1ccc(S(=O)(=O)NCCOc2ccc3nnc(C)n3n2)s1`, the cytotoxicity at 10 µM was -6.98%.
For `Cc1cc(C(O)CCNC(=O)COc2ccccc2F)c(C)o1` (centres undefined), the cytotoxicity at 10 µM turned out to be 0.931%.
With `CCC(=O)NCc1cc(C2CC2)n(C2CCCC2)n1` the figure was -4.36%; with `CCc1ccc(C(=O)N2CCCC3(CCCC(=O)N3C)C2)cc1` (centres undefined), -5.72%; with `Cn1cc(CN2CCc3ncnc(N4CCCC4)c3CC2)cn1`, -0.818%.
In the case of `Cn1cccc1C(=O)N1C[C@@H]2CCCO[C@@H]2[C@H](N2CCOCC2)C1`, the cytotoxicity at 10 µM was -1.19%.
With `Cc1noc(C)c1CN1C[C@@H]2CN(C(=O)c3cscn3)C[C@@H]2C1` the figure was -3.09%; with `O=C(c1cc(-n2cnnn2)ccc1Cl)N1CCOCC1`, 6.22%.
Turning to `COCCCNC(=O)c1c(-n2cnnn2)sc2c1CCC2`, the cytotoxicity at 10 µM is 11.4%.
With `OCCNc1nc(NCc2cccnc2)nc2nccnc12` the figure was -3.55%; with `COc1ccc(-c2ccnc3nc(N4CCCCC4)[nH]c(=O)c23)cc1`, 5.31%.
The same measure for `COCC(=O)N1CC[C@@H]2CN(Cc3cccc(Cl)c3)S(=O)(=O)[C@@H]2CC1`: -3.07%; for `Cc1cc(C(=O)Nc2cnn(CC(F)(F)F)c2)nc(N2CCOCC2)n1`: -2.02%.
With `Cc1cc(C)nc(Nc2nccnc2C2CCCN(C(C)C)C2)n1` (centres undefined) the figure was -6.15%; with `NC(=O)C1(CCCc2ccccn2)CCCN(CCO)C1` (centres undefined), 3.38%.
Consider `CC(=O)NCC(=O)N1C[C@@H]2CC[C@H](Oc3ccccc3Cl)[C@@H]2C1`, for which the cytotoxicity at 10 µM was 9.16%.
With `O=C(Cc1ccsc1)N1CCC(O)(CN2CCc3ccccc3C2)C1` (centres undefined) the figure was -7.27%; with `CC(=O)N1C[C@@H](c2ccsc2)[C@@H]2CN(CC3CCCCC3)CC[C@@H]21`, -7.99%; with `Cc1ccc(C2CN(CCS(=O)(=O)C(C)C)CCO2)c(C)c1` (centres undefined), 8.25%.
The same measure for `NC(=O)N1CCCN(CCCSCc2ccccc2)CC1`: -2.17%.
Turning to `Cc1cnn(C2CCCN(C(=O)c3cc(-c4ccco4)[nH]n3)C2)c1` (centres undefined), the cytotoxicity at 10 µM was -9.48%.
With `CS(=O)(=O)c1ccc2c(c1)N(C(=O)Cc1cccc(F)c1)CCC2` the figure was 14.9%.
For `O=C(c1ccc(CN2CCCCC2)cc1)N1CCCC1c1cccs1` (centres undefined), the cytotoxicity at 10 µM is -7.15%.
Take `Cc1cc(C)c(S(=O)(=O)Nc2c(C)noc2C)cc1C(=O)O`: the cytotoxicity at 10 µM is -8.18%.
Turning to `CN(C)c1ncccc1CNC(=O)N(Cc1ccccc1F)C1CC1`, the cytotoxicity at 10 µM was 2.6%.
Regarding `Cc1noc(C(C)C)c1C(=O)NS(=O)(=O)c1cccnc1`, the cytotoxicity at 10 µM came to 0.345%.
With `CN(C)CC1CN(c2ncnc3ccsc23)CCO1` (centres undefined) the figure was 12%; with `CCN(CC1CCOC1)C(=O)c1cc(OC)c2c(c1)OCCO2` (centres undefined), -7.35%.
The same measure for `COc1cc(C(=O)N(C)Cc2cc(C(=O)O)c(C)o2)cc(OC)c1OC`: -1.76%.
With `CCN(C(=O)NCc1cccnc1N(C)C)C(C)c1cccnc1` (centres undefined) the figure was -4.6%.
For `CS(=O)(=O)CCN(CCc1cccc(F)c1)C1CC1`, the cytotoxicity at 10 µM came to 11.4%.
The same measure for `Cc1csc(NC(=O)C2CCN(Cc3cccc4c3OCCO4)CC2)n1`: -17.9%; for `O=S(=O)(NCCSc1nncn1C1CC1)c1ccccc1`: -14.1%.
With `CN1CCN(C(=O)CCc2cccnc2)c2ccc(F)cc21` the figure was -2.23%; with `COCCC1(CNC(=O)NC2CCCN(C)C2)CC1` (centres undefined), -0.926%.
With `N#Cc1cccc(CS(=O)(=O)NCC(O)Cc2ccccc2)c1` (centres undefined) the figure was 2.99%.
`CCOC(CC)C(=O)NCc1ccnc(Oc2ccc(F)cc2)c1` (centres undefined): the cytotoxicity at 10 µM is -1.43%.
For the compound `Cc1noc(C)c1C(=O)N1CC[C@H]2C[C@@H](c3ccncn3)O[C@@H]2C1`, the cytotoxicity at 10 µM was -2.16%.
With `CC(C)[C@H]1COC(=O)N1Cc1nncn1C(C)C` the figure was -9.17%; with `COc1ccccc1OC1(C(=O)O)CCN(c2ncccc2F)CC1`, -12.9%.
`Nc1nc(NCCc2[nH]nc3c2CCCC3)cc(N2CCOCC2)n1`: the cytotoxicity at 10 µM was determined as 0.666%.
The same measure for `COc1ccc(OC)c(-c2nc(CN(C)Cc3noc(C)n3)c(C)o2)c1`: -3.7%; for `CCN1CCC2(CCC1=O)CN(c1cnc3ccccc3n1)CCN2C` (centres undefined): 1.79%.
Take `Oc1cc(CCC2CCCCN2)cc(-c2cccnc2)c1` (centres undefined): the cytotoxicity at 10 µM is 4.11%.
For `Cc1ccc2nc(C)c(C)c(C(=O)NCCCn3cnnc3)c2c1`, the cytotoxicity at 10 µM is -2.89%.
With `Cc1nc(-c2cc(F)c3c(c2)CC(CN)O3)c[nH]1` (centres undefined) the figure was 9.15%.
With `COc1cccc(CC2(C(=O)O)CCN(c3ccc(Cl)cn3)CC2)c1` the figure was -14%; with `Cc1nonc1CN(C)Cc1nc(-c2ccccc2Cl)oc1C`, -3.04%.
For the compound `O=C1CCC2(CCN(Cc3ccc(F)cc3Cl)CC2)CN1CCO`, the cytotoxicity at 10 µM came out at 5.29%.
With `Cc1nc2cc(C(=O)N3C[C@@H](C(=O)O)[C@H](c4ccncc4)C3)ccc2[nH]1` the figure was 0.682%.
With `NC(=O)c1ccc(N2CCN(Cc3c(Cl)cncc3Cl)CC2)nc1` the figure was 10.6%.
The same measure for `CCN1CC2(CCN(C(=O)C(C)Oc3ccc(F)cc3Cl)CC2)CC1=O` (centres undefined): -2.98%.
Turning to `Cc1ccc(C2(O)CCN(C(=O)Cn3cc(C)c(=O)[nH]c3=O)CC2)nc1`, the cytotoxicity at 10 µM was -7.22%.
The same measure for `CN(CC1Cc2ccccc2CN1C)c1nc(N)nc2c1CCNCC2` (centres undefined): 0.0642%; for `CC(C)Cc1nc(CCn2ccc(=O)[nH]c2=O)n(-c2ccccn2)n1`: -5.41%; for `Cc1nc(C)n(CC2CN(CC(=O)NC3CCCC3)CCO2)n1` (centres undefined): -4.83%.
Take `Cc1nc(C)n(CC2CCCCN2Cc2cnc(C)s2)n1` (centres undefined): the cytotoxicity at 10 µM is -2.66%.
On to `Cc1cnn(C2CCCN(C(=O)c3ccc(-n4cccn4)nc3)C2)c1` (centres undefined), for which the cytotoxicity at 10 µM was -6.12%.
With `COc1c(CNC2CCN(c3ncccn3)CC2)c(C)nn1C`, the cytotoxicity at 10 µM was -1.66%.
With `O=C(CCOc1ccc(F)cc1)N1CCCC1Cn1cccn1` (centres undefined) the figure was -2.7%; with `CCc1ccsc1C(=O)N1CCCN(Cc2nccn2CC)CC1`, 1.84%.
Regarding `Cc1ccc(C(=O)Nc2cn[nH]c2)cc1`, the cytotoxicity at 10 µM was -8.83%.
The same measure for `Cc1cc(C)n(CC2CCCN2C(=O)CCc2nccs2)n1` (centres undefined): -7.07%.
The same measure for `c1cnnc(N2CCCC(NCc3ccncc3)C2)c1` (centres undefined): -5.39%; for `Cn1cnnc1C1CCCN(C(=O)c2ccc3c(c2)OCCO3)C1` (centres undefined): -11%; for `CCn1cc(CN2CCCN(C(=O)CCc3ccncc3)CC2)cn1`: -11.1%.
For `Cc1ccsc1C(=O)NCCCn1nc2ccccn2c1=O`, the cytotoxicity at 10 µM was -1.1%.
As to `c1ccc2oc(CCCN3CCCC3Cn3cncn3)nc2c1` (centres undefined), the cytotoxicity at 10 µM is -1.42%.
In the case of `CC(C)n1ccnc1CN1CCCN(C(=O)c2nccnc2N)CC1`, the cytotoxicity at 10 µM is -7.26%.
With `CC(NC(=O)NCCCc1n[nH]c(N)c1C#N)c1ccccc1` (centres undefined) the figure was -7.21%.
In the case of `Cc1nn(C)cc1CCC(=O)N1CCCC(n2cncn2)C1` (centres undefined), the cytotoxicity at 10 µM is 1.9%.
Regarding `CCN(CC)C(C(=O)NCc1ccc(N2CCCC2)nc1)C(C)C` (centres undefined), the cytotoxicity at 10 µM is -8.08%.
The same measure for `O=C(CCN1CCCC1c1cccs1)N1CCc2sccc2C1` (centres undefined): -0.636%; for `Cc1nc(C)n(C2CCCN(C(=O)c3ccccc3C)C2)n1` (centres undefined): 1.59%; for `CC(=O)Nc1nc(C(=O)Nc2ccc(F)cc2)cs1`: 6.47%.
On to `O=C(CN(C1=NCCCC1)c1ccccc1)c1ccc(OC(F)F)cc1`, for which the cytotoxicity at 10 µM worked out at 2.88%.
The same measure for `Cc1ccc(C(=O)N2CCC3(CC2)CC(c2ccccc2)C(=O)N3)cn1` (centres undefined): -7.42%; for `C[C@@H]1C(=O)NC[C@H]2CN(Cc3ccc4c(c3)OCO4)C[C@H]21`: 1.44%; for `CN1CCC2(CCN(c3ncc(F)cn3)CC2)C1=O`: 0.411%.
In the case of `O=C(Cc1cccs1)N1CC[C@H]2[C@@H]1CCC(=O)N2c1cccnc1`, the cytotoxicity at 10 µM turned out to be 3.94%.
With `Cc1ccc(N2CC[C@H]3O[C@H](C(=O)NCc4ccco4)CC[C@H]32)nn1` the figure was -71.9%; with `COc1ccc(CN2CCC3(CC2)NC(=O)CC3c2ccncc2)cc1` (centres undefined), 5.97%; with `Cc1cccc(CN2C(=O)CC[C@@H]3[C@H]2CCN3Cc2cccnc2)n1`, -74.6%.
With `Cc1cccc(C(=O)N2C[C@@H]3C(CC(=O)Nc4cccnc4)[C@@H]3C2)n1` (some centres undefined) the figure was -0.39%.
